The results in this text go back to ChEMBL document CHEMBL3785007 (Drug Metabol Drug Interact, 2011).

What is called Cmax is the peak of the concentration-time curve. What is called CL/F is clearance divided by bioavailability, as obtained after extravascular dosing.

The nature of data set [1]: Cmax in healthy Chinese subject (8 subjects) with heterozygous mutant of NAT2 genotype at 300 mg, po administered after overnight fast by HPLC method. It counts as ADME, organism-based. Also on record: dose 300 mg, route oral. Particulars: human, in vivo.
The subject of data set [2] is Homo sapiens. Put plainly: AUC in healthy Chinese subject (8 subjects) with heterozygous mutant of NAT2 genotype at 300 mg, po administered after overnight fast by HPLC method. It counts as ADME, organism-based. Particulars: in vivo. The method, boiled down: (§1)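 Plasma separated within 1 h and stored at −70°C. Deproteinised with 10% perchloric acid, then reversed-phase C18 HPLC with UV detection at 266 nm. AUC by trapezoidal method extrapolated to infinity; mean±SD.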

Data set [3] is described as follows: Clearance in healthy Chinese subject (8 subjects) with heterozygous mutant of NAT2 genotype at 300 mg, po administered after overnight fast by HPLC method. It counts as ADME, organism-based. Particulars: human, in vivo.
In data set [4] the test system is Homo sapiens. Put plainly: Cmax in healthy Chinese subject (8 subjects) with heterozygous mutant of NAT2 genotype assessed as N-acetylisoniazid at 300 mg, po administered after overnight fast by HPLC method. Particulars: in vivo. It counts as ADME, organism-based. More on the design: dose 300 mg, route oral.
The subject of data set [5] is Homo sapiens. Description: AUC in healthy Chinese subject (8 subjects) with heterozygous mutant of NAT2 genotype assessed as N-acetylisoniazid at 300 mg, po administered after overnight fast by HPLC method. Particulars: in vivo. It counts as ADME, organism-based. The method, boiled down:
as §1

For data set [6], the system named is Homo sapiens. Description: Clearance in healthy Chinese subject (8 subjects) with heterozygous mutant of NAT2 genotype assessed as N-acetylisoniazid at 300 mg, po administered after overnight fast by HPLC method. It counts as ADME, organism-based. Particulars: in vivo.
Data set [7] in a line: Cmax in healthy Chinese subject (8 subjects) with homozygous wild type NAT2 genotype at 300 mg, po administered after overnight fast by HPLC method. It counts as ADME, organism-based. More on the design: dose 300 mg, route oral. Particulars: human, in vivo.
In data set [8] the test system is Homo sapiens. Description: AUC in healthy Chinese subject (8 subjects) with homozygous wild type NAT2 genotype at 300 mg, po administered after overnight fast by HPLC method. It counts as ADME, organism-based. Particulars: in vivo. The method, boiled down:
as §1

Data set [9] is described as follows: Clearance in healthy Chinese subject (8 subjects) with homozygous wild type NAT2 genotype at 300 mg, po administered after overnight fast by HPLC method. It counts as ADME, organism-based. Particulars: human, in vivo.
Data set [10] concerns Homo sapiens. Description: Cmax in healthy Chinese subject (8 subjects) with homozygous wild type NAT2 genotype assessed as N-acetylisoniazid at 300 mg, po administered after overnight fast by HPLC method. Particulars: in vivo. It counts as ADME, organism-based. Also on record: dose 300 mg, route oral.
Data set [11] concerns Homo sapiens. Description: AUC in healthy Chinese subject (8 subjects) with homozygous wild type NAT2 genotype assessed as N-acetylisoniazid at 300 mg, po administered after overnight fast by HPLC method. It counts as ADME, organism-based. Particulars: in vivo. In a few lines:
as §1

Data set [12] relates to Homo sapiens. Description: Clearance in healthy Chinese subject (8 subjects) with homozygous wild type NAT2 genotype assessed as N-acetylisoniazid at 300 mg, po administered after overnight fast by HPLC method. It counts as ADME, organism-based. Particulars: in vivo.
Data set [13] in a line: Cmax in healthy Chinese subject (8 subjects) with homozygous mutant of NAT2 genotype at 300 mg, po administered after overnight fast by HPLC method. It counts as ADME, organism-based. More on the design: dose 300 mg, route oral. Particulars: human, in vivo.
The test system of data set [14] is Homo sapiens. Description: AUC in healthy Chinese subject (8 subjects) with homozygous mutant of NAT2 genotype at 300 mg, po administered after overnight fast by HPLC method. Particulars: in vivo. It counts as ADME, organism-based. The method, boiled down: as §1
Data set [15] can be described thus: Clearance in healthy Chinese subject (8 subjects) with homozygous mutant of NAT2 genotype at 300 mg, po administered after overnight fast by HPLC method. It counts as ADME, organism-based. Particulars: human, in vivo.
The subject of data set [16] is Homo sapiens. Put plainly: Cmax in healthy Chinese subject (8 subjects) with homozygous mutant of NAT2 genotype assessed as N-acetylisoniazid at 300 mg, po administered after overnight fast by HPLC method. It counts as ADME, organism-based. Also on record: dose 300 mg, route oral. Conditions: in vivo.
Data set [17] relates to Homo sapiens. Put plainly: AUC in healthy Chinese subject (8 subjects) with homozygous mutant of NAT2 genotype assessed as N-acetylisoniazid at 300 mg, po administered after overnight fast by HPLC method. It counts as ADME, organism-based. Particulars: in vivo. The method, boiled down: as §1
Data set [18] concerns Homo sapiens. Put plainly: Clearance in healthy Chinese subject (8 subjects) with homozygous mutant of NAT2 genotype assessed as N-acetylisoniazid at 300 mg, po administered after overnight fast by HPLC method. It counts as ADME, organism-based. Conditions: in vivo.
Data set [19] has as its system Mycobacterium tuberculosis. Put plainly: Antitubercular activity against Mycobacterium tuberculosis in tuberculosis patient assessed as compound AUC (0 to infinity) required to cause 90% maximum early bactericidal activity at 0.2 to 12 mg/kg. It counts as functional, organism-based.
The subject of data set [20] is Mycobacterium tuberculosis. Description: Antitubercular activity against Mycobacterium tuberculosis in tuberculosis patient assessed as compound level in serum required to cause 90% maximum early bactericidal activity at 0.2 to 12 mg/kg after 2 hrs. It counts as functional.

With `NNC(=O)c1ccncc1` [ISONIAZID], the maximum concentration (Cmax) in data set [1] was determined as 5720 ng/mL; in [4], 3.99 mg/L; in [7] it was 4930 ng/mL; in [10], 5.59 mg/L; in data set [13], 8280 ng/mL; in data set [16], 1.38 mg/L. The AUC in data set [2] was 16.3 mg·h/L; in data set [5], 38 mg·h/L; in data set [8], 10.3 mg·h/L; in data set [11] it was 42.2 mg·h/L; in data set [14], 42.2 mg·h/L; in data set [17] it was 19.8 mg·h/L. The AUC in data set [19] came to 10500 ng·h/mL. Also, the CL/F is 320 mL/min in data set [3], 501 mL/min in data set [9] and 130 mL/min in data set [15]. In addition, the CL in data set [6] was 8.03 L/h; in data set [12], 7.4 L/h; in data set [18], 16.07 L/h. Besides, the Activity in [20] came out at 2.19 µg/mL.
